Source: PubChem BioAssay (several laboratories)
CHOP inh – inhibitors of CHOP induction in ER stress response. inhibition, % at 10 µM. actives 3.8% (n = 220,000). CHO-K1 CHOP-promoter luciferase, tunicamycin-induced, 15-18 h;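 active = compounds that reduced the stress-induced luciferase reporter signal by more than about 70% of percent inhibition, limit read from the data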;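 also: 0% = tunicamycin plus vehicle and 100% = wells without tunicamycin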
Lmaj promast – Leishmania major promastigote growth inhibition; Leishmania major promastigotes, resazurin fluorescence viability; inhibition, % at 10 µM; actives 9% (n = 200,000); in the data active = inhibition above about 50%;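 also: promastigotes grown with compound for 44 hours at 28 °C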
T cruzi inh – blocks replication of Trypanosoma cruzi; AID 1885; T. cruzi beta-gal in NIH3T3, luminescence, 90 h; actives 1.4% (n = 300,000); inhibition, % (no concentration beside the values);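 active = mean inhibition across valid replicates above about 55%, limit read from the data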;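 also: signal also drops with host cell toxicity which is not excluded here; 0% = plate median of DMSO wells and 100% = zero luminescence signal; higher percent means less beta-gal luminescence so fewer parasites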
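Assay system: NIH/3T3 fibroblasts plus reporter T. cruzi. Amount: NIH/3T3 cells, 5,000 per well. Buffer or medium: DMEM, 2% fetal bovine serum. Doses: compound pinned at 50 nL/well, DMSO. Schedule: ≥90 h infection period, 3 h prior cell attachment. Signal: luminescent β-galactosidase signal after 60 min lysis. Read-out: parasite load inhibition, %.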
UPR CHOP act – apoptotic UPR (CHOP) activation; activation, % at 10 µM; actives 0.34% (n = 330,000); CHO-CHOP luciferase reporter, luminescence; percent of tunicamycin response over DMSO baseline;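 active = at 10 µM dose, activation of 40% or more, normalized to positive control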;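 also: 100% = tunicamycin at 10 µg/mL and 0% = DMSO alone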
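Evaluation: % reporter activation, DMSO baseline versus tunicamycin full activation; System: CHO-CHOP luciferase reporter cell line; Input: 500 cells/well; Incubation: 6 h compound treatment, 37 °C; Measured by: Steady-Glo luciferase luminescence; Dosing: one dose, 10 µM in 0.5% DMSO; Buffer or medium: F12 medium, 10% FBS; Benchmarks: positive tunicamycin 10 µg/mL, negative DMSO alone.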
XBP1 UPR activ – adaptive UPR (XBP1) activation. CHO-XBP1 luciferase reporter, IRE1-XBP1 UPR activation, luminescence; percent of tunicamycin response, DMSO as zero. activation, % at 20 µM. actives 0.33% (n = 330,000). AID 463104;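 active = versus positive control, 20 µM dose yields 30% or more activation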;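 also: 100% = tunicamycin at 10 µg/mL and 0% = DMSO only wells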
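Assay system: CHO-XBP1 luciferase reporter cells; Schedule: 6 h treatment, 37 °C; Detection: glow luminescence from Steady-Glo reagent; Benchmarks: high control tunicamycin 10 µg/mL final, low control DMSO vehicle only.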
Dynein cargo inh – blocks dynein driven cargo transport along microtubules | z-score, hits read low | actives 0.47% (n = 220,000) | AID 1381 | 3617.4 mouse cells, GR-EGFP nuclear translocation imaging; test concentration mostly 20 µM; stimulated with dexamethasone, 1 µM; hits give low values;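 active = plate z-score of nuclear minus cytoplasmic receptor signal below a set negative limit, without overly bright fluorescence or cell loss, cut at about -3.5 in these data, passing the limit was not always enough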;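 also: z-score of nuclear minus cytoplasmic ring GR-EGFP intensity difference per well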
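Buffer or medium: tet-free medium with charcoal-stripped serum / Also added: dexamethasone agonist, 1.0 µM final, for 30 min / Timing: induction 48 h, compound 1 h, agonist 30 min / Measured by: high-content fluorescence imaging after fixation / Read-out: nuclear-to-cytoplasmic GR-EGFP distribution per well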
Numbers without * were called inactive; u = inconclusive; x = not tested or not shown. This is one part of a sample in which hits are shown more often than they occur.

SMILES	CHOP inh	Lmaj promast	T cruzi inh	UPR CHOP act	XBP1 UPR activ	Dynein cargo inh
COC(=O)c1[nH]c2ccc(F)cc2c1NS(=O)(=O)c1ccc(OC)cc1OC	20	97*	-3	1	1	0.43
COc1ccc2cc3cc(C(=O)Nc4ccc5c(c4)OCO5)oc3nc2c1	-35	100*	3	2	1	-0.38
COc1ccc(N2CCN(C(CNC(=O)c3cccc(Cl)c3)c3cccnc3)CC2)cc1 (configuration not stated)	22	96*	42	-1	2	0.91
O=C(NCC1CCCO1)c1cc2cc(Cl)ccc2[nH]1 (configuration not stated)	x	x	1	4	0	x
C=CCn1c(CNc2ccccc2)nnc1SCC(=O)N/N=C/c1ccccc1O	47	97*	13	-2	-1	-0.48
CCCNC(=O)NC(=O)COC(=O)c1oc2ccc(OCC)cc2c1C	72*	3	-11	1	0	-0.2
COc1ccc(OC)c(NC(=O)c2cc(-c3cc(C)ccc3O)n[nH]2)c1	x	x	-17	4	3	x
CN1CCN(C(=O)CCc2ccc(S(=O)(=O)NC3CCCCC3)cc2)CC1	-9	4	59*	-2	-2	-0.43
COc1ccc(NC(=O)NC2(C(=O)N3CCN(C)CC3)CCCCC2)cc1	x	x	-12	-1	1	x
Cc1ccc(SCC(=O)OC(C)C(=O)NCc2ccccc2)cc1 (configuration not stated)	x	x	-9	-1	0	x
Cc1ccc2nc(-c3ccc(NC(=O)CCN4C(=O)c5ccccc5C4=O)cc3)sc2c1	45	11	-13	4	4	0.23
Clc1ccc(CN2C3=NCCN3c3ccccc32)cc1Cl	26	65*	u	-2	1	-0.59
CC(NC(=O)CN1C(=O)NC2(CCCCCCC2)C1=O)c1ccccc1 (configuration not stated)	x	x	x	1	0	x
CN1CCN(Cc2nc3ccccc3c(=O)n2Cc2nc(-c3ccc4ccccc4c3)cs2)CC1	88*	100*	29	x	x	1.3
Oc1ccc(COCc2ccccc2)c2cccnc12	x	101*	47	74*	11	0.59
CCOc1ccc(Nc2ccnc3cc(Cl)ccc23)cc1	-9	x	39	-1	-1	-0.14
Cc1nc(SCC(=O)c2cc3ccccc3oc2=O)c(C#N)c(-c2ccccc2)c1C(=O)Nc1ccccc1	95*	-5	-12	0	-1	0.094
Cc1ccccc1Cn1c(CN2CCc3ccccc3C2)nc2c1c(=O)n(C)c(=O)n2C	39	81*	54	-1	-2	0.012
O=[N+]([O-])c1cccc(/C=N/n2c(C3CCCCC3)n[nH]c2=S)c1	82*	1	3	-1	0	0.91
Cc1cc(/C=C(/C#N)c2cccc(F)c2)c(C)n1-c1cccnc1	31	99*	26	4	4	1.6
CC1CC(C)CN(CCC(=O)Nc2ccc(Br)cc2)C1 (configuration not stated)	x	x	32	0	-2	x
COC(=O)C(NC(=O)c1ccc(F)cc1)(Nc1ncc(S(=O)(=O)c2ccc([N+](=O)[O-])cc2)s1)C(F)(F)F (configuration not stated)	1	58*	12	9	-2	-0.89
Cc1cc(/C=N/Nc2ccc([N+](=O)[O-])cn2)c(C)n1-c1ccc(C(=O)O)cc1	3	1	-1	3	1	-0.46
Cc1cnc(=O)[nH]c1SCc1cccc([N+](=O)[O-])c1	x	x	-22	-2	-4	x
CC(Oc1cccc(Cl)c1)C(=O)Nc1ccc(S(=O)(=O)N(C)C2CCN(C)CC2)cc1 (configuration not stated)	x	x	x	-1	1	x
SMILES	CHOP inh	Lmaj promast	T cruzi inh	UPR CHOP act	XBP1 UPR activ	Dynein cargo inh
CC1=NN(c2ccc(C)cc2)C(=O)/C1=C/c1ccc(-c2cc([N+](=O)[O-])ccc2O)o1	x	x	4	2	0	x
CCOC(=O)N1CCN(S(=O)(=O)c2ccc(C(=O)N(CCCN(C)C)c3nc4cc(OC)ccc4s3)cc2)CC1	x	x	68*	0	1	x
CCc1c(C)sc(NC(=O)Cc2ccccc2C)c1C(=O)N1CCOCC1	x	x	-8	4	-7	x
COC(=O)c1ccc(NC(=S)N(Cc2cccnc2)Cc2ccco2)cc1	10	100*	73*	0	-1	-0.076
COC(=O)c1cc(NC(=O)Nc2cccc(Cl)c2)ccc1Cl	95*	71*	42	9	5	0.3
CC(C)C(C(=O)NCc1ccco1)N(C(=O)CNS(=O)(=O)c1ccccc1)c1ccccc1 (configuration not stated)	0	17	1	0	-2	-0.66
O=C(c1cc(-c2ccc(Cl)cc2)n(-c2ccc(Cl)cc2)n1)N1CCOCC1	73*	21	23	-2	2	-0.15
O=C(Nc1nc(=O)c2ccccc2s1)c1ccc(Cl)cc1	75*	-1	-5	6	16	1
CN1CCN(c2ccc(C(F)(F)F)cc2NC(=O)Nc2ccccc2)CC1	x	x	50	2	6	x
COC(=O)c1sc(-c2ccc(C(C)(C)C)cc2)cc1NC(=O)CSCC(=O)O	77*	x	-3	4	1	0.8
COc1ccc(N2C3=C(CC4=C2CC(C)(C)CC4=O)C(=O)CC(C)(C)C3)cc1	4	100*	64*	-3	-10	11
C=CCOc1ccc(C2C(C#N)=C(N)N(Nc3ccccc3)C3=C2C(=O)CC(C)(C)C3)cc1OC (configuration not stated)	10	89*	10	0	2	-0.41
O=C(CSc1n[nH]c(=O)[nH]c1=O)N/N=C/c1ccccc1	7	56*	-19	3	1	1.2
CCOC(=O)Nc1ccc(N2CCOCC2)c(S(=O)(=O)N2CCOCC2)c1	x	x	-15	1	-1	x
CN(C)CCNC(=O)/C(=C/c1ccc(-c2ccc(Cl)cc2Cl)o1)NC(=O)c1ccccc1	45	100*	32	3	1	-5.1
Cc1c(C(=O)NC2CCOC2)oc2c(F)cccc12 (configuration not stated)	x	x	-11	4	4	x
O=C(NCC(c1ccco1)N1CCN(c2ccccc2F)CC1)C1CCCCC1 (configuration not stated)	x	x	15	0	-3	x
CCOc1cc(S(=O)(=O)NCc2ccccc2)ccc1Br	-4	8	16	-1	0	0.24
CCc1cccc(CC)c1N1C(=O)c2cc(N3CCOCC3)c([N+](=O)[O-])cc2C1=O	23	84*	-24	-1	0	3.3
CC(CN1CCOCC1)OC(=O)c1cccc(Cl)c1 (configuration not stated)	x	x	-2	0	-5	x
Cc1oc(-c2cc(F)ccc2F)nc1CN(C)Cc1ccc2nccnc2c1	24	75*	14	-1	-2	-0.6
